The text below walks through data of publication PMC9073044 (Saudi Journal of Biological Sciences, 2021).

Where a name gives a salt, the structure may show the parent alone. Some results are limits rather than exact numbers.

A short description of data set [1]: Caco-2 cells monolayer transport study. It counts as in vitro ADME. Conditions: human. In a few lines:
(§1)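 Caco-2 cells seeded at 1 × 10^5/cm2 on 0.33 cm2 transwell inserts and grown 21 days in DMEM with 20% FBS; TEER >300 Ω•cm2. Monolayers were preincubated 30 min in 37 ℃ HBSS with 10 mM HEPES. Test compound at 12, 120 and 1200 μg/mL was run bidirectionally, ± GF120918, for 2 h. […] Lucifer yellow (20 μg/mL, AP→BL, fluorescence) checked tight junctions.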
In general terms: Passage across Caco-2 layers is used to estimate intestinal permeability.

The nature of data set [2]: Cytotoxicity by MTT assay. The settings on record: human, Caco-2 cells. It counts as cell-based. In a few lines:
(§2)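 MTT assay: Caco-2 cells seeded at 5 × 10^3 per well in 96-well plates and incubated 24 h. Medium was replaced with test compound (12, 120 or 1200 μg/mL) for 24 h. MTT was then added for 4 h, the supernatant removed, formazan dissolved in DMSO, and absorbance read at 630 nm.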

The next data set deals with Caco-2 cells. The data set can be described thus: Cytotoxicity by MTT assay. It counts as cell-based. Conditions: lamivudine 12, 120 and 1200 μg/mL, 24 h. In a few lines: as §2
(Tetrazolium assays rely on reduction of a dye to a coloured formazan, in cell work by metabolically active cells.)

A further data set concerns rats intestine. The data set can be described thus: In-situ single-pass intestinal perfusion. It counts as in vivo, SD rats.
The conditions of data set [3]: ref Du et al., 2019, Yuen et al., 1995; cited from earlier work.
Another data set has as its system Caco-2 cells monolayer. The data set can be described thus: Caco-2 cells monolayer transport study. It counts as in vitro ADME. In outline: as §1
A further data set concerns human DNA polymerase. Conditions: ref Reis et al., 2013; cited from earlier work.
The mark [4] stands for this setting: Caco-2, with GF120918 (elacridar), 10 μM.

For orientation: Papp A→B means how fast a substance crosses the layer from the apical side. A lower Papp A→B goes with poor permeation. As to `Nc1nc2c(ncn2COCCO)c(=O)[nH]1` [Acyclovir], the Papp A→B at 2 h in data set [1] (Caco-2) was determined as 0.081 ± 0.011 ×10⁻⁶ cm/s.

One may read the Papp B→A as how fast a substance crosses the layer from the basolateral side. A word on the efflux ratio: it is the permeability from basolateral to apical divided by that in the opposite direction, in the common usage. For the compound `C[C@H]1O[C@@H](O[C@H]2[C@@H](O)C[C@H](O[C@H]3[C@@H](O)C[C@H](O[C@H]4CC[C@@]5(C)[C@H](CC[C@@H]6[C@@H]5C[C@@H](O)[C@]5(C)[C@@H](C7=CC(=O)OC7)CC[C@]65O)C4)O[C@@H]3C)O[C@@H]2C)C[C@H](O)[C@@H]1O` [Digoxin], in data set [1] (Caco-2), the Papp A→B at 2 h came out at 0.09 ± 0.005 ×10⁻⁶ cm/s; the Papp B→A at 2 h, 30 μg/mL is 11.9 ± 0.312 ×10⁻⁶ cm/s; the efflux ratio at 2 h, 30 μg/mL worked out at 133. Also, in data set [1] (setting [4]), the Papp A→B at 2 h, 30 μg/mL stood at 3.59 ± 0.128 ×10⁻⁶ cm/s; the Papp B→A at 2 h, 30 μg/mL worked out at 5.15 ± 0.058 ×10⁻⁶ cm/s; the efflux ratio at 2 h, 30 μg/mL came to 1.43.

As a reminder, the viability is the share of living cells, or the viability signal relative to a control. Read a high viability as better survival. In data set [2], `Nc1ccn([C@@H]2CS[C@H](CO)O2)c(=O)n1` [Lamivudine] gave a viability at 24 h, 1200 μg/mL greater than 80%. For the same compound, the “growth ability of Caco-2 cells” value with Caco-2 cells is recorded as “did not significantly affect”. Moreover, in the data set on rats intestine (from Peff in SPIP), the “permeability in BCS” value is reported as “moderate permeability”. For the same compound, the bioavailability entry in data set [3] is recorded as “exceed 80%”. Also, in data set [1] (Caco-2), the Papp A→B at 2 h, 12 μg/mL was determined as 0.296 ± 0.005 ×10⁻⁶ cm/s; the Papp A→B at 2 h, 120 μg/mL came out at 0.297 ± 0.015 ×10⁻⁶ cm/s; the Papp A→B at 2 h, 1200 μg/mL stood at 0.285 ± 0.011 ×10⁻⁶ cm/s; the Papp B→A at 2 h, 12 μg/mL worked out at 0.788 ± 0.044 ×10⁻⁶ cm/s. In data set [1] (Caco-2), this compound displayed a Papp B→A at 2 h, 120 μg/mL of 0.77 ± 0.027 ×10⁻⁶ cm/s and a Papp B→A at 2 h, 1200 μg/mL of 0.737 ± 0.009 ×10⁻⁶ cm/s. In data set [1] (setting [4]), this compound returned a Papp A→B at 2 h, 12 μg/mL of 0.307 ± 0.008 ×10⁻⁶ cm/s; a Papp A→B at 2 h, 120 μg/mL of 0.322 ± 0.007 ×10⁻⁶ cm/s; a Papp A→B at 2 h, 1200 μg/mL of 0.293 ± 0.004 ×10⁻⁶ cm/s; a Papp B→A at 2 h, 12 μg/mL of 0.548 ± 0.011 ×10⁻⁶ cm/s. Further, in data set [1] (setting [4]), the Papp B→A at 2 h, 120 μg/mL came to 0.519 ± 0.008 ×10⁻⁶ cm/s and the Papp B→A at 2 h, 1200 μg/mL was determined as 0.531 ± 0.012 ×10⁻⁶ cm/s. The “permeability in BCS” value with Caco-2 cells monolayer (from Papp on Caco-2 cells monolayer, between high- and low-permeability controls) is reported as “moderate-permeability”. Also, the “affinity in human DNA polymerase” value with human DNA polymerase is listed as “low affinity”.

`COCCc1ccc(OCC(O)CNC(C)C)cc1` (stereo not shown) [Metoprolol tartrate]: the Peff with rats intestine (control drugs, perfusion concentration 120 μg/mL, mean ± SD, n = 6) is given as 6.13 ± 2.49 ×10^-5 cm/s. The Papp A→B at 2 h in data set [1] (Caco-2) was determined as 16 ± 0.652 ×10⁻⁶ cm/s.

For Lucifer yellow, the “%lucifer yellow” value in the data set with Caco-2 cells monolayer (lucifer yellow 20 μg/mL, AP-BL, without GF120918, 2 h) is recorded as 0.81 ± 0.03%.
